{"source": "ChEMBL document CHEMBL4261600", "about": "(Eur J Med Chem, 2018)", "key": {"[1]": {"experiment": "MRT (0 to t) in mouse at 10 mg/kg, po by LC-MS/MS analysis", "format": "ADME, organism-based", "conditions": "in vivo"}, "[2]": {"experiment": "MRT (0 to t) in Sprague-Dawley rat at 3 mg/kg, iv by LC-MS/MS analysis", "format": "ADME, organism-based", "conditions": "in vivo"}, "MOLM-14": {"system": "MOLM-14", "experiment": "Antiproliferative activity against human MOLM14 cells after 72 hrs by Celltiter-Glo assay", "format": "functional", "conditions": "MOLM-14, 72 h", "in_short": "(§1)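 Cells seeded at 3000/well in 96-well plates, exposed to serially diluted compound for 72 h at 37 °C, 5% CO2. Viability read by CellTiter-Glo luminescence and normalized to DMSO control. GI50 derived from curve fit, mean of three independent measurements. Culture media: DMEM/10% FBS for adherent lines; IMDM for MV4-11 and MEC-1/2; RPMI 1640 for suspension lines and CHL.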"}, "CDK2/Cyclin A2": {"biological_target": "CDK2/Cyclin A2 (Homo sapiens, UniProt P24941)", "experiment": "Inhibition of recombinant full length His-tagged human CDK2/CyclinA expressed in baculovirus expression system"}, "[3]": {"biological_target": "Serine/threonine-protein kinase ULK3 (Homo sapiens) (UniProt Q6PHR2)", "experiment": "Binding affinity to wild-type human partial length ULK3 (M1 to Q290 residues) expressed in mammalian expression system assessed as remaining unbound target protein level at 1000 nM by Kinomescan method relative to control"}, "[4]": {"biological_target": "Serine/threonine-protein kinase ULK1 (Homo sapiens) (UniProt O75385)", "experiment": "Binding affinity to wild-type human partial length ULK1 (M1 to T309 residues) expressed in mammalian expression system assessed as remaining unbound target protein level at 1000 nM by Kinomescan method relative to control"}, "[5]": {"experiment": "Cmax in beagle dog at 10 mg/kg, po by LC-MS/MS analysis", "format": "ADME, organism-based, Canis lupus familiaris", "set-up": "dose 10 mg/kg, route oral", "conditions": "in vivo"}, "[6]": {"biological_target": "Rho-associated protein kinase 1 (Homo sapiens) (UniProt Q13464)", "experiment": "Binding affinity to wild-type human partial length ROCK1 (M1 to R415 residues) expressed in mammalian expression system assessed as remaining unbound target protein level at 1000 nM by Kinomescan method relative to control"}, "[7]": {"biological_target": "MAP kinase-interacting serine/threonine-protein kinase 2 (Homo sapiens) (UniProt Q9HBH9)", "sequence (Q9HBH9 whole entry, looked up, the tested form may be a part)": "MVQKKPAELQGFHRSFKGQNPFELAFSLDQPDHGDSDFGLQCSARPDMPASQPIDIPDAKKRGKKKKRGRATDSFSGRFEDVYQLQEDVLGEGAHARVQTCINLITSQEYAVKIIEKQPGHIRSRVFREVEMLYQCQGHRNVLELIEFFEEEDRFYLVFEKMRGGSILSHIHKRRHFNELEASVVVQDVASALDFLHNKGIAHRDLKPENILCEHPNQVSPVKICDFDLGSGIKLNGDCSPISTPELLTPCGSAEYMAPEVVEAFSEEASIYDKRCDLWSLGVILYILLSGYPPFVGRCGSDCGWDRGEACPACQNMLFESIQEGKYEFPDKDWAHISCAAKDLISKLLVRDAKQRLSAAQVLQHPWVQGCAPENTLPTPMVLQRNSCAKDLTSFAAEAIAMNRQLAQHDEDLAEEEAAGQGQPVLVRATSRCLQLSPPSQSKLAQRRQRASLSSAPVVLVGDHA", "experiment": "Binding affinity to wild-type human partial length MKNK2 (G63 to S388 residues) expressed in mammalian expression system assessed as remaining unbound target protein level at 1000 nM by Kinomescan method relative to control"}, "[8]": {"biological_target": "Serine/threonine-protein kinase 25 (Homo sapiens) (UniProt O00506)", "experiment": "Binding affinity to wild-type human partial length YSK1 (V14 to H295 residues) expressed in bacterial expression system assessed as remaining unbound target protein level at 1000 nM by Kinomescan method relative to control"}, "[9]": {"biological_target": "ALK tyrosine kinase receptor (Homo sapiens) (UniProt Q9UM73)", "sequence (Q9UM73 19-1620 limits assumed)": "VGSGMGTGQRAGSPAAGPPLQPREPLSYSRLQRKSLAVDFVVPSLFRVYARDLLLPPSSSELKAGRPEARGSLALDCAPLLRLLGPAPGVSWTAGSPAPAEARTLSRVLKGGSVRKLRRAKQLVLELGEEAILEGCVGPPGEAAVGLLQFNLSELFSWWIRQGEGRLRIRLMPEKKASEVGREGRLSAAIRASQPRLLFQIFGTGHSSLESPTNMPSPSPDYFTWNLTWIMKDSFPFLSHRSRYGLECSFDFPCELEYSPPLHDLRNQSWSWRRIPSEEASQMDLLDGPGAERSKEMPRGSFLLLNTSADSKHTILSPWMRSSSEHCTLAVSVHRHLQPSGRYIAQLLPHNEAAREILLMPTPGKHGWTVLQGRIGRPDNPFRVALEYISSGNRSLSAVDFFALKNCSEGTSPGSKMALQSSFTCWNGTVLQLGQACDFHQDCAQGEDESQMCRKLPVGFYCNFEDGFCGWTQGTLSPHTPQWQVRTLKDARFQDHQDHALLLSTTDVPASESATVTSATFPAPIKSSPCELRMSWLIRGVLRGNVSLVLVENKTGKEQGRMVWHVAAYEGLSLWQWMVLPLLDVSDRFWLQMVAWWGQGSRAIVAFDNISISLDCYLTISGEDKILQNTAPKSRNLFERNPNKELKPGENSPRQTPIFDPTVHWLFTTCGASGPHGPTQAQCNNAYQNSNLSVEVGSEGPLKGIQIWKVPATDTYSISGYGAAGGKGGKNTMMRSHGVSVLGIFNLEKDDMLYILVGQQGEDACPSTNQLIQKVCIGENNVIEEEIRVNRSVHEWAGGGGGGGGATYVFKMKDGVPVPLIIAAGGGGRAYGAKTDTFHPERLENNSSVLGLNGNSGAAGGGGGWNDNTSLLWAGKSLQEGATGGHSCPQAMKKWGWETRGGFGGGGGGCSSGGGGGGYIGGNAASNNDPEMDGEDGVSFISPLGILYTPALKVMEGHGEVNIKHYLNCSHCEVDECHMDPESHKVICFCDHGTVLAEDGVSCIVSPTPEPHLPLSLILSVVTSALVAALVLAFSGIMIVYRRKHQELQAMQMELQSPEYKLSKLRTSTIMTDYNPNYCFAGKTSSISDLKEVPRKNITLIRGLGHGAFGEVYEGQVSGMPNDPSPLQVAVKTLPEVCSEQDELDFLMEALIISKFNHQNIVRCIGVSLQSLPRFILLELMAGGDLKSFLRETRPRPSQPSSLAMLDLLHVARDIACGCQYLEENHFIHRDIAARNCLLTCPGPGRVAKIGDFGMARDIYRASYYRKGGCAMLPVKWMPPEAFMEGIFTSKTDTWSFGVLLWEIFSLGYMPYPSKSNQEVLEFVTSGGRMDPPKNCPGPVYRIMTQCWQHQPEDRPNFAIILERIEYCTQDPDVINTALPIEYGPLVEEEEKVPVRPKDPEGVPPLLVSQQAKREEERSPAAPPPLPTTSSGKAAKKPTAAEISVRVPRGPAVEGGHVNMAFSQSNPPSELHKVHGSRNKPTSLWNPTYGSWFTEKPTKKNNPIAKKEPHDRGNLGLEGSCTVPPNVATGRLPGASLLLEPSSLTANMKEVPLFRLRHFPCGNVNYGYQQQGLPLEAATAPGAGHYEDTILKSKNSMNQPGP", "experiment": "Binding affinity to wild-type human partial length ALK (I1088 to E1409 residues) expressed in mammalian expression system assessed as remaining unbound target protein level at 1000 nM by Kinomescan method relative to control", "in_short": "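Profiled in a KINOMEscan binding panel with the inhibitor at a single concentration of 1 μM. Binding to each kinase was read out as percent of control, relative to a DMSO control. Strong binders were defined as those with a percent control value below 1.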"}, "[10]": {"biological_target": "Receptor tyrosine-protein kinase erbB-4 (Homo sapiens) (UniProt Q15303)", "experiment": "Binding affinity to wild-type human partial length ERBB4 (L690 to K994 residues) expressed in bacterial expression system assessed as remaining unbound target protein level at 1000 nM by Kinomescan method relative to control"}, "[11]": {"experiment": "Tmax in Sprague-Dawley rat at 3 mg/kg, iv by LC-MS/MS analysis", "format": "ADME, organism-based", "conditions": "in vivo"}, "[12]": {"biological_target": "Receptor-interacting serine/threonine-protein kinase 1 (Homo sapiens) (UniProt Q13546)", "experiment": "Binding affinity to wild-type human partial length RIPK1 (M1 to K305 residues) expressed in bacterial expression system assessed as remaining unbound target protein level at 1000 nM by Kinomescan method relative to control"}, "[13]": {"biological_target": "Mitogen-activated protein kinase kinase kinase kinase 4 (Homo sapiens) (UniProt O95819)", "experiment": "Binding affinity to wild-type human partial length MAP4K4 (M1 to R310 residues) expressed in bacterial expression system assessed as remaining unbound target protein level at 1000 nM by Kinomescan method relative to control", "in_short": "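KINOMEscan binding panel of 468 kinases/mutants. Inhibitor was tested at a single concentration of 1 μM. Binding is reported as percent of control, defined relative to a DMSO control.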"}, "[14]": {"biological_target": "LIM domain kinase 2 (Homo sapiens) (UniProt P53671)", "experiment": "Binding affinity to wild-type human full length LIMK2 (M1 to P638 residues) expressed in bacterial expression system assessed as remaining unbound target protein level at 1000 nM by Kinomescan method relative to control", "in_short": "(§2)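 Single-point competition binding screen across a panel of 468 kinases and mutants, with the inhibitor at 1 μM. Binding is read out as percent of a DMSO control, and targets below 1 percent control were classed as strong binders.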"}, "[15]": {"biological_target": "Rho-associated protein kinase 2 (Homo sapiens) (UniProt O75116)", "sequence (O75116 whole entry, looked up, the tested form may be a part)": "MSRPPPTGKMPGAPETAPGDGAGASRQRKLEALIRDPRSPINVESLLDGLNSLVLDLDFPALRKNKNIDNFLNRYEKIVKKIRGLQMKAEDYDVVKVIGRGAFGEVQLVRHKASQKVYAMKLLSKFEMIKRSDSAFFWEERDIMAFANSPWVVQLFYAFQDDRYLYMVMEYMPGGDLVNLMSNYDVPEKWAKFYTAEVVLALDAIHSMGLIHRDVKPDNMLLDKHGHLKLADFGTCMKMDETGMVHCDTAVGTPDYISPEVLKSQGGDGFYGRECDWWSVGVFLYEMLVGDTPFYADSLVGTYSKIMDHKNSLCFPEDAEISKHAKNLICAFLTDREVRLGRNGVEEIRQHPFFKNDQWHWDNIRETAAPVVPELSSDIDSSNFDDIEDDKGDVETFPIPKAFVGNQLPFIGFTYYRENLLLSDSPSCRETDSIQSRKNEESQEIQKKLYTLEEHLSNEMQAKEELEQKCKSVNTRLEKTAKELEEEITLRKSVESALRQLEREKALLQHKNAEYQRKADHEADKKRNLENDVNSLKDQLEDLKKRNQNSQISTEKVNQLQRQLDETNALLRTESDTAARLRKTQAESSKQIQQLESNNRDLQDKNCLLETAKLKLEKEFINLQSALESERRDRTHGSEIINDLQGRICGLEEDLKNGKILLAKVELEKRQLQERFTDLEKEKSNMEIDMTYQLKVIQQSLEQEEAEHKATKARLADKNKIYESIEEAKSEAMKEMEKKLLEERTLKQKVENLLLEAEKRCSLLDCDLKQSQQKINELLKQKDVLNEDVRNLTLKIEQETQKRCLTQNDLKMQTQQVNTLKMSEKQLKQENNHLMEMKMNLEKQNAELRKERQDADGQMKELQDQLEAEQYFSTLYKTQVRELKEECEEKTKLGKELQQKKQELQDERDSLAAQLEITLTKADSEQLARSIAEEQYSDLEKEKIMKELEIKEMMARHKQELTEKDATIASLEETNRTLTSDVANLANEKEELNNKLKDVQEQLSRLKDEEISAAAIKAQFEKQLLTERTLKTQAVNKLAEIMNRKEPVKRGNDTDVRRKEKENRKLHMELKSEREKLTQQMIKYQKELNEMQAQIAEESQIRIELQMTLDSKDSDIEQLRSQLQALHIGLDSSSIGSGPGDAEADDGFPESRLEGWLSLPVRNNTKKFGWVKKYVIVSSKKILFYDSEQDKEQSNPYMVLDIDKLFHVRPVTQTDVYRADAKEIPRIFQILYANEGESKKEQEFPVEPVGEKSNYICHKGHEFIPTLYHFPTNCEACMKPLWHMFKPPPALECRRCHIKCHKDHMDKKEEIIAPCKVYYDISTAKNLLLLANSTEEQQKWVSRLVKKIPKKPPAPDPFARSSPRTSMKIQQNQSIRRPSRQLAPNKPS", "experiment": "Binding affinity to wild-type human partial length ROCK2 (M1 to T431 residues) expressed in mammalian expression system assessed as remaining unbound target protein level at 1000 nM by Kinomescan method relative to control"}, "[16]": {"biological_target": "Epithelial discoidin domain-containing receptor 1 (Homo sapiens) (UniProt Q08345)", "experiment": "Binding affinity to wild-type human partial length DDR1 (R565 to V876 residues) expressed in bacterial expression system assessed as remaining unbound target protein level at 1000 nM by Kinomescan method relative to control"}, "[17]": {"biological_target": "Activin receptor type-2A (Homo sapiens) (UniProt P27037)", "experiment": "Binding affinity to wild-type human ACVR2A (V171 to T499 residues) expressed in bacterial expression system assessed as remaining unbound target protein level at 1000 nM by Kinomescan method relative to control", "in_short": "as §2"}, "[18]": {"system": "Tyrosine-protein kinase ABL1 (Homo sapiens), P00519 [Q252H]", "experiment": "Binding affinity to human non-phosphorylated ABL1 Q252H mutant (S229 to K512 residues) expressed in mammalian expression system assessed as remaining unbound target protein level at 1000 nM by Kinomescan method relative to control", "in_short": "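KINOMEscan competition-binding profiling across the panel of 468 kinases and mutants, with inhibitor tested at 1 μM. Binding is expressed as percent of control, with DMSO as the reference control.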"}, "GISTT1": {"system": "GISTT1", "experiment": "Antiproliferative activity against human GISTT1 cells after 72 hrs by Celltiter-Glo assay", "format": "functional", "conditions": "GISTT1, 72 h", "in_short": "as §1"}, "[19]": {"biological_target": "Cyclin-dependent kinase 11B (Homo sapiens, UniProt P21127)", "sequence (P21127 whole entry)": "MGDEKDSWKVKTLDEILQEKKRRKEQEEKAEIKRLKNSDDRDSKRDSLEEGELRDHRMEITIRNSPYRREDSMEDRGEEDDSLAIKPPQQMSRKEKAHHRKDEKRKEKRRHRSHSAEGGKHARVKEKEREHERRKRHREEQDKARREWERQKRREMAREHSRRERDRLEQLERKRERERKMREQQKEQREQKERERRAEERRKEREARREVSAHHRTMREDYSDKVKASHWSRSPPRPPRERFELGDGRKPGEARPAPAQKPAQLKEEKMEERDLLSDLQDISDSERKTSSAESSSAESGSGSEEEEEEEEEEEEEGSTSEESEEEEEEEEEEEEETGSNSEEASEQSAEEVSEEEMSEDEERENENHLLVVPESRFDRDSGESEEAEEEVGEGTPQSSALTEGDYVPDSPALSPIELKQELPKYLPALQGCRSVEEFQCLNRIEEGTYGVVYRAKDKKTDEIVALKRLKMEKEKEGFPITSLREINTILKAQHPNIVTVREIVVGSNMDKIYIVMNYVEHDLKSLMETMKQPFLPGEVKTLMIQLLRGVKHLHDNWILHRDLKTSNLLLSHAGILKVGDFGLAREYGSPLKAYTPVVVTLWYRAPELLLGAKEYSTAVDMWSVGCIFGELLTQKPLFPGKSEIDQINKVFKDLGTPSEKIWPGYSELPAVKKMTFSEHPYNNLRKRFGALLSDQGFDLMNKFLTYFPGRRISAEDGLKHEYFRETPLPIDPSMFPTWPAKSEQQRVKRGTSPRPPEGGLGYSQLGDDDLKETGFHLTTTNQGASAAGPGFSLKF", "experiment": "Inhibition of recombinant GST-tagged inactive state of human CDK11"}, "[20]": {"biological_target": "Calcium/calmodulin-dependent protein kinase kinase 1 (Homo sapiens) (UniProt Q8N5S9)", "sequence (Q8N5S9 whole entry, looked up, the tested form may be a part)": "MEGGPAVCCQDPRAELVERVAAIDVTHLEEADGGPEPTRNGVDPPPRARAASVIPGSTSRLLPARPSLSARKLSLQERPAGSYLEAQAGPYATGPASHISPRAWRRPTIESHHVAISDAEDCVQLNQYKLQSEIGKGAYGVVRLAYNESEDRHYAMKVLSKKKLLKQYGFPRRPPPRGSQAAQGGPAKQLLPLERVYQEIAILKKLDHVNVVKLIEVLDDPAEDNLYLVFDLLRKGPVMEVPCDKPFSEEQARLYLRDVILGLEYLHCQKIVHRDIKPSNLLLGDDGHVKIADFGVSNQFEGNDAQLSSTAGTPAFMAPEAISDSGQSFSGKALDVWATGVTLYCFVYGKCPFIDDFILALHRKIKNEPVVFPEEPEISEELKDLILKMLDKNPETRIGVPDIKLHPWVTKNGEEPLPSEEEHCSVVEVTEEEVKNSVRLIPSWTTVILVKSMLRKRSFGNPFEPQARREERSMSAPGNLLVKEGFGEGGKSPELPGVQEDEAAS", "experiment": "Binding affinity to wild-type human partial length CAMKK1 (R65 to E414 residues) expressed in bacterial expression system assessed as remaining unbound target protein level at 1000 nM by Kinomescan method relative to control"}}, "data": [{"smiles": "COCCN[C@H]1CC[C@H](Nc2cc(-c3csc(NCC4(C#N)CCOCC4)n3)c(Cl)cn2)CC1", "values": [{"measurement": "MRT last", "setting": "[1]", "result": 3.24, "unit": "h"}, {"measurement": "MRT last", "setting": "[2]", "result": 4.69, "unit": "h"}, {"measurement": "GI50", "setting": "MOLM-14", "result": 1.1, "unit": "nM"}, {"measurement": "IC50", "setting": "CDK2/Cyclin A2", "result": 2860, "unit": "nM"}, {"measurement": "Activity", "setting": "[3]", "result": 100, "unit": "%"}, {"measurement": "Activity", "setting": "[4]", "result": 100, "unit": "%"}, {"measurement": "Cmax", "setting": "[5]", "result": 771, "unit": "ng/mL"}, {"measurement": "Activity", "setting": "[6]", "result": 93, "unit": "%"}, {"measurement": "Activity", "setting": "[7]", "result": 97, "unit": "%"}, {"measurement": "Activity", "setting": "[8]", "result": 92, "unit": "%"}, {"measurement": "Activity", "setting": "[9]", "result": 96, "unit": "%"}, {"measurement": "Activity", "setting": "[10]", "result": 85, "unit": "%"}, {"measurement": "Tmax", "setting": "[11]", "result": 1.2, "unit": "min"}, {"measurement": "Activity", "setting": "[12]", "result": 79, "unit": "%"}, {"measurement": "Activity", "setting": "[13]", "result": 91, "unit": "%"}, {"measurement": "Activity", "setting": "[14]", "result": 76, "unit": "%"}, {"measurement": "Activity", "setting": "[15]", "result": 98, "unit": "%"}, {"measurement": "Activity", "setting": "[16]", "result": 89, "unit": "%"}, {"measurement": "Activity", "setting": "[17]", "result": 100, "unit": "%"}, {"measurement": "Activity", "setting": "[18]", "result": 97, "unit": "%"}, {"measurement": "GI50", "setting": "GISTT1", "result": 2.1, "unit": "nM"}, {"measurement": "IC50", "setting": "[19]", "result": "> 10000", "unit": "nM"}, {"measurement": "Activity", "setting": "[20]", "result": 84, "unit": "%"}]}]}
